Screening results from PubChem BioAssay.
Keap1-Nrf2 PPI – Keap1-Nrf2 (human) interaction inhibition | Keap1 Kelch-Nrf2 peptide fluorescence polarization, 1536-well | inhibition, % at 9.4 µM | 340,000 tested, 0.15% active | Q14145; in the data active = inhibition above about 12%;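 also: human Keap1 Kelch domain with fluorescein labeled Nrf2 9mer peptide probe; 0% = neutral control wells and 100% = peptide positive control; higher means more block of Keap1 binding to Nrf2 peptide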
C-LANA FP – KSHV C-LANA DNA binding inhibition. MBP-C-LANA/FAM-LBS DNA binding, fluorescence polarization. inhibition, % at 9 µM. 340,000 tested, 0.078% active. AID 504423;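 active = highest replicate inhibition at or above 60% at 9 µM, even if other replicates fall short; inactive = all replicates below 60% inhibition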;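 also: 0% = neutral control wells and 100% = 4 µM acridine orange control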
Tn7 DDE FP – DD(E)-Tn7 binding inhibition, primary FP screen. P02675. FP displacement of FITC-Tn7 peptide from fibrin DD(E); 0% = median of compound wells per plate. inhibition, % at 8.3 µM. 370,000 tested, 0.13% active. AID 720508;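 active = inhibition above the mean of compounds falling within the control limits plus 3 SD of them, cut at about 14% in these data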;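 also: 0% = plate median of compound wells and 100% = 10 µM Aha-Tn7 peptide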
Target sequence (P02675 whole entry, looked up): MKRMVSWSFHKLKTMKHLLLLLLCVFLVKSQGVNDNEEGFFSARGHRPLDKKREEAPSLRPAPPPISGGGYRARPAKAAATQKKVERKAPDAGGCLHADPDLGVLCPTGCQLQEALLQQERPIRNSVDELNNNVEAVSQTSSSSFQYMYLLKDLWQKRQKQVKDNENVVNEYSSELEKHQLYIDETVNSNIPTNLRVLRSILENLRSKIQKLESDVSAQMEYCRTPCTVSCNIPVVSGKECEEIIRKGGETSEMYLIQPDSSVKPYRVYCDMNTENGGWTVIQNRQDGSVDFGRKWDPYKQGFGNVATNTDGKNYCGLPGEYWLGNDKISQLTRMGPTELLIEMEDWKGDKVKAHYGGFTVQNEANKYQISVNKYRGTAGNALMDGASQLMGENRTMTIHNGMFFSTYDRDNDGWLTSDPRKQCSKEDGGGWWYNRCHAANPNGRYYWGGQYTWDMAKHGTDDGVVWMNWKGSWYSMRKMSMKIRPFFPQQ
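Test system – human fibrin DD(E) · Times – 10 min preincubation, 3 h with tracer, room temperature · Detection – fluorescence polarization of the labelled Tn7 tracer · Measure – percent inhibition normalized to high-control wells · Benchmarks – high control wells with 10 µM unlabelled Aha-Tn7 peptide (full inhibition) · Repeats – singlicate testing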
RTF Ca sens inh – cardiac RTF calcium desensitization. P19429+P45379. IANBD-labeled cardiac RTF, Ca2+ fluorescence. inhibition, % at 7.15 µM. 340,000 tested, 0.12% active;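 active = inhibition above the mean inhibition of all tested compounds plus 3 SD, cut at about 17% in these data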;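 also: assay run at fixed EC70 calcium of 1.6 mM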
RTF Ca sens act – increases calcium sensitivity of human cardiac regulated thin filaments | P19429+P45379 | IANBD-labeled TnC RTF fluorescence at EC20 calcium; 0% EC20 calcium, 100% full calcium | activation, % at 7.2 µM | 340,000 tested, 0.24% active | AID 493008;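 active = activation above the mean over all tested compounds plus 3 SD, cut at about 30% in these data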;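 also: rise in fluorescence read as greater calcium sensitivity of cardiac thin filaments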
Tn6 DDE FP – disrupts Tn6 cyclic peptide binding to fibrin D-Dimer-E complex; P02675; Fibrin DD(E) TRITC-Tn6 fluorescence polarization displacement; inhibition, % at 8.3 µM; 370,000 tested, 0.21% active; AID 720509;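 active = inhibition above a per-campaign cutoff: mean of compounds within control limits plus 3 SD, cut at about 15% in these data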;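 also: 0% = median of all compound wells on the plate and 100% = blocking peptide control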
An asterisk follows results filed as active; i = inactive; x = not tested or not shown; + = active, no number. Hits are enriched below; roughly 0.73% of the tested compounds scored in any of these assays.

SMILES	Keap1-Nrf2 PPI	C-LANA FP	Tn7 DDE FP	RTF Ca sens inh	RTF Ca sens act	Tn6 DDE FP
N#C/C(=C\c1ccc(N2CCOCC2)o1)c1nc2ccccc2[nH]1	-188.4	-31.1	-2.2	-227.8	258.6*	-3.3
CC[n+]1c(/C=C2\Sc3ccccc3N2C)ccc2cccc(C)c21	-39.0	-74.7	-24.2	-105.1	45.7*	-8.5
CCN(CC)c1ccc(/C=C2\C(=O)c3ccc(C(=O)O)cc3C2=O)cc1	-188.7	-45.0	-1.9	-98.3	73.8*	-3.8
N=c1c(S(=O)(=O)c2ccccc2)cc2c(=O)n3ccccc3nc2n1Cc1cccnc1	2.1	7.9	-0.9	-0.8	3.9	3.1
CC(=O)n1c(C=Nc2ccc(Cl)cc2)c(O)c2ccccc21	7.1	3.1	0.4	-0.7	38.0*	1.7
CCN(CC)c1ccc2cc(-c3nc4ccccc4[nH]3)c(=O)oc2c1	-16.2	20.8	x	i	+	x
COc1ccccc1CNC(=O)c1ccc(S(=O)(=O)N(C)c2ccccc2)cc1	-1.8	-0.4	0.0	-0.8	-5.2	6.1
COc1cc(/C=C(\C#N)c2nc3ccccc3o2)ccc1O	-34.0	-38.7	-26.4	-78.0	50.4*	-7.0
O=C(CCn1nnc(-c2cccs2)n1)N1CCCCC1	x	x	-7.1	x	x	11.4
COC1=C/C(=C/c2c(N)n3nc(CC(=O)N4CCCC4)sc3nc2=O)C=CC1=O	-4.7	57.3	-5.6	-4.5	9.0	-0.2
COc1ccc(CCNC(=O)c2c(N)no[n+]2[O-])cc1OC	-0.5	79.6*	-3.2	-1.9	6.2	4.0
Cc1nn(-c2ccccc2)c(N2CCCC2)c1/C=C1\N=C(c2ccc(OC(C)C)cc2)OC1=O	0.3	2.7	5.5	-61.0	64.0*	0.3
Cc1cc(C=C2C(=O)c3ccccc3C2=O)c(C)n1-c1ccccc1	2.0	2.0	-1.8	-14.6	45.2*	6.3
Cc1ccccc1NC(=O)O[C@H]1CC[C@@]23CCCN2C(=O)CCC[C@H]3[C@H]1C	x	x	-1.1	x	x	3.2
Nc1c(/C=C2/C=CC(=O)C(O)=C2)c(=O)nc2sc(CC(=O)N3CCOCC3)nn12	-3.5	109.8*	-4.1	-4.3	2.3	-4.5
Nc1c(/C=C2/C=CC(=O)C(O)=C2)c(=O)nc2sc(CC(=O)N3CCCC3)nn12	-5.3	109.1*	-5.5	-10.6	3.5	5.9
N#CC1(NC(=O)COC(=O)C2=COCCO2)CCCCC1	194.2*	x	0.4	-184.9	8.4	-0.1
C[C@H]1[C@@H](N)CC[C@@]23CCCN2C(=O)CCC[C@@H]13	x	x	-2.6	x	x	-2.8
CC(=O)Nc1nnc(COc2ccc(Cl)cc2)s1	1.0	-0.6	-8.1	-5.3	-0.8	-1.5
CCN1/C(=C/C=C2/SC(=Nc3cccc4ncccc34)N(C)C2=O)Sc2ccccc21	0.4	1.9	5.2	-27.9	41.2*	-7.4
O=C(Nc1ccccc1F)C(=Cc1sc(N2CCOCC2)nc1-c1ccccc1)C(=O)Nc1ccccc1F	-7.3	53.8	3.6	-9.2	30.4*	0.7
Cc1cc2cc(CNC(=O)NC3CCCCC3)ccc2n1C	-0.7	3.2	-4.3	-1.3	1.2	-0.8
Cc1ccc2[nH]c(C)c(/C=C/c3cc[n+](C)cc3)c2c1	-188.0	-52.8	-39.3	-159.2	154.1*	-0.4
CCN(CC)c1ccc2cc(-c3nnc(-c4ccccc4)o3)c(=O)oc2c1	-41.9	10.1	-7.3	i	704.9*	-0.6
COc1ccc(C(=O)N/N=C/c2sc3ccccc3c2O)cc1	-75.7	-21.1	x	-26.2	32.2*	x
SMILES	Keap1-Nrf2 PPI	C-LANA FP	Tn7 DDE FP	RTF Ca sens inh	RTF Ca sens act	Tn6 DDE FP
C=CCOC(=O)c1cc(-c2ccc(/C=C3\C(=O)NC(=O)C(C#N)=C3C)o2)ccc1Cl	3.1	80.6*	-4.0	-4.6	-11.8	-8.3
N#CC1=C(N)SC(N)=C(C#N)C1Cc1ccccc1	-24.0	-4.9	-3.3	-73.2	42.9*	-7.0
CCCCOCCCNC(=O)C[C@@H]1C[C@@]2(C(=O)OC)CC(C)(C)CC=C2N(Cc2ccccc2)C1=O	x	x	-1.6	x	x	4.7
O=[N+]([O-])c1cc([N+](=O)[O-])c2nonc2c1Nc1ccc(O)cc1	-4.4	-0.9	-2.9	-10.3	7.6	17.9*
C=CCN1[C@H](C)[C@H](c2ccccc2)Oc2cc(Br)ccc2S1(=O)=O	x	x	-8.8	x	x	-5.4
C[C@@H]1CN([C@H](C)CO)C(=O)CCCn2cc(nn2)CO[C@H]1CN(C)S(=O)(=O)c1ccc(-c2ccccc2)cc1	x	x	6.2	x	x	2.8
COc1ccc(NC(=O)CSc2nc(O)cc(=O)n2-c2ccccc2OC)cc1	0.5	2.8	x	-6.2	-0.9	x
c1nc(NCC2CCOC2)c2cc(-c3ccc4c(c3)OCO4)ccc2n1 (centres undefined)	x	x	-0.7	x	x	-13.2
c1ccc(-c2cnn3c(-c4ccccc4)c(-c4ccccc4)nc3n2)cc1	4.1	0.7	-3.6	-236.5	378.1*	1.5
Cc1cc(C)cc(NC(=O)Cc2ccc(S(=O)(=O)N3CCCC3)s2)c1	-4.0	1.1	9.6	-0.8	0.9	3.1
O=C(O)c1cc(C(=O)O)cc(N2C(=O)c3ccccc3C2=O)c1	x	x	-4.0	x	x	6.6
Cc1ccc(N=Cc2sc(O)c3ccccc23)c(C)c1	-6.9	0.4	5.2	-14.9	49.3*	-1.9
O=C(N/N=C/c1sc2ccccc2c1O)c1cccc2ccccc12	-17.6	-2.0	-25.6	-11.1	7.5	-3.5
CCC[C@H]1[C@@H](NC(=O)C#Cc2ccccc2)CC[C@@]23CCCN2C(=O)CCC[C@@H]13	x	x	2.6	x	x	-4.6
CCCCNC(=O)N1CCC(c2nc3ccc(Cl)cc3[nH]2)CC1	x	x	-2.8	x	x	8.1
CN(C)c1ccc(/C=C(/C#N)C(=O)NCc2ccccc2)o1	-19.0	3.2	-27.8	-97.8	69.5*	-3.0
Cc1[nH]nc2c1C(Cc1ccccc1)C(C#N)=C(N)O2 (centres undefined)	-1.5	0.3	0.1	-16.7	-0.9	-1.8
COc1cc(/C=C2\SC(=Nc3ccc(Cl)c(C(=O)O)c3)NC2=O)c(Br)c(Br)c1O	-92.4	-54.9	-28.1	-134.7	69.8*	-11.3
O=C1CCC[C@H]2[C@@H](Cc3ccccc3)[C@@H](O)CC[C@]23CCCN13	x	x	3.0	x	x	-0.9
COc1ccc(Cn2nnnc2C(c2ccc(C)cc2)N2CCN(C3CCCC3)CC2)cc1 (centres undefined)	-3.8	-0.5	-5.9	-11.0	2.5	-0.1
O=C(NCCN1CCc2ccccc2C1)Nc1ccc([N+](=O)[O-])cc1	-1.3	0.2	14.9*	3.6	-4.1	-2.7
Cc1ccc(OCCCC(=O)NC2CCCCC2)cc1	-3.9	0.5	-1.4	-3.1	38.3*	-8.7
